Active and inactive are the calls of the source.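 How the source made its calls, unless noted: active means Her2 level under about 52% in both replicate screens, with viability over 70% of control (limit read from the data); inconclusive means Her2 under the limit in one screen only, or viability under 70%; inactive means Her2 level above the set limit.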
What was measured:
[1] = Her2 expression decrease, cell viability multiplex – SKBR3 breast tumor cells, AlphaScreen, ATP viability, primary screen (AID 461); conditions: SKBR3 Her2 protein level, 18-24 h, measured here: SKBR3 viability, ATP luminescence, at 10 µM;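 on Her2 level: lower value means less Her2 protein in the cells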;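 on viability: percent of carrier control wells set as 100% viability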
[2] = molecular target: Receptor tyrosine-protein kinase erbB-2 (Homo sapiens) (UniProt P04626); experiment: as above; conditions: 18-24 h, at 10 µM, stronger effect = lower value
Chain of Receptor tyrosine-protein kinase erbB-2 (Homo sapiens) (P04626 whole entry, looked up): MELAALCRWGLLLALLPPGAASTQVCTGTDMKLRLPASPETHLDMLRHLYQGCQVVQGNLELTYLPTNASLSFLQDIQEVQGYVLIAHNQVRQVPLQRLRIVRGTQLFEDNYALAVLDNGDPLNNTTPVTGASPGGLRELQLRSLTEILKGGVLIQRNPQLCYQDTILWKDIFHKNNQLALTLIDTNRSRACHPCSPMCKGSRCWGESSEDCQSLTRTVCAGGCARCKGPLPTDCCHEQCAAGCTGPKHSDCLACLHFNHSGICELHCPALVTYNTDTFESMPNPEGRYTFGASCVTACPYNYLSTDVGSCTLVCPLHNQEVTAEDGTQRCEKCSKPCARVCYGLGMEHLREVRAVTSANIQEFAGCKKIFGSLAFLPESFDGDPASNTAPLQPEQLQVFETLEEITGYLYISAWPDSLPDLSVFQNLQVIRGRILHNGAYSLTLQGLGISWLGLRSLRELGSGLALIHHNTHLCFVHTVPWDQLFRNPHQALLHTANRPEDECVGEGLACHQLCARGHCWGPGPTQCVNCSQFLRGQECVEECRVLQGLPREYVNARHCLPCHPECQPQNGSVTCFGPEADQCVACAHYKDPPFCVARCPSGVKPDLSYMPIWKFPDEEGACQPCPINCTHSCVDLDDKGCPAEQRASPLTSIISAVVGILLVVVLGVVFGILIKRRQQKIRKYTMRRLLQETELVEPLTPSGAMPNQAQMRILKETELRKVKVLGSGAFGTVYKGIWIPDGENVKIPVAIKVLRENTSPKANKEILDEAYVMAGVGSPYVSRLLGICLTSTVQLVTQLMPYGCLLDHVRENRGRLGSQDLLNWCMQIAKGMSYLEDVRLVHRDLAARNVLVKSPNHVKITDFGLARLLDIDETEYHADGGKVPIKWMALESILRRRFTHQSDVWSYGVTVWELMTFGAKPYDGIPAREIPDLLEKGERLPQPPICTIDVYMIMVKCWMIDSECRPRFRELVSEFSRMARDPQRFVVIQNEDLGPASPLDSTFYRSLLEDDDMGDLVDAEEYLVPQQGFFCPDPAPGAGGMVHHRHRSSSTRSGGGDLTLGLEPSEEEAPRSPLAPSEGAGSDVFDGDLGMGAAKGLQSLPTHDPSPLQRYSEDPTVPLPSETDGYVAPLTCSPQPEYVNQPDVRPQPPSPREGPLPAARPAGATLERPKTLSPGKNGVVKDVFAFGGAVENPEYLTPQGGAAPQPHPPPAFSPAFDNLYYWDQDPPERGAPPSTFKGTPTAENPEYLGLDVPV

[3] = reduced viability of SK-BR-3 breast cancer cells – cell-based, 24 h, human, pilot screen (AID 572;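 active means viability at or below 10% of carrier control in both of two separate runs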;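 further: compound exposure lasted between 18 and 24 h rather than exactly 24 h; 100% = carrier-treated control wells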); conditions: SK-BR-3 viability, CellTiter-Glo luminescence, at 10 µM, stronger effect = lower value
[4] = HUVEC growth inhibition – cell-based, human, primary screen (AID 575;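 active means viability at or below 30% in both replicate assays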;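 further: 100% = median of untreated cell wells with 0.1% DMSO on each plate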); conditions: HUVEC proliferation, CellTiter-Glo luminescence, 72 h; at 10 µM; stronger effect = lower value
Outline: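 Timing: 72 h treatment at 37 °C; material: HUVEC primary cells; technique: CellTiter-Glo luminescence measuring cellular ATP; controls: vehicle and MePR control wells; measure: percent of median DMSO-control luminescence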

[5] = H69AR cell proliferation blockers – human, duplicate replicates, primary screen (AID 580;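 active means viability at or under a set limit in both replicates, limit being median viability minus 3 SD, cut at about 48% in these data, passing the limit was not always enough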;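 further: 100% = mean luminescence of untreated wells and 0% = no signal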); conditions: H69AR lung tumor cells viability, ATP luminescence, 72 h; at 10 µM; stronger effect = lower value
[6] = MRP1 drug-resistance reversers in H69AR cells – cell-based, doxorubicin co-treatment, pilot screen (AID 601;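 active means viability loss from added drug above about 55%, and viability with drug at most 40%, in both replicates, limit read from the data, passing the limit was not always enough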); conditions: CellTiter-Glo, 72 h, at 10 µM; for differential viability (reversal): stronger effect = higher value
[7] = yeast transport mutant growth inhibition pilot in 384-well plates, post-Golgi transport modulator project (AID 636; in the data active means inhibition above about 31%); conditions: absorbance 615 nm, about 18 h, stronger effect = higher value
[8] = growth suppression of yeast trafficking mutant, preliminary HTS, modulators of trafficking downstream of Golgi apparatus project, 1536-format plate, OD 615 nm (AID 637; in the data active means inhibition above about 30%); conditions: yeast transport mutant growth, absorbance 615 nm, 18 h; stronger effect = higher value
[9] = H69AR cells + 2 uM doxorubicin, measured here: viability with 2 uM doxorubicin, stronger effect = lower value
[10] = H69AR cells, compound alone cytotoxicity

Row | Compound | viability [1] | Her2 level [2] | viability [3] | viability [4] | viability [5] | differential viability (reversal) ([6]; H69AR cells + 2 uM doxorubicin) | viability [6, 9] | viability [6, 10] | inhibition [7] | inhibition [8]
1 | CC1(C)CC(=O)C(C=Nc2ccncc2)=C(O)C1 | 96.5% | 93% (inactive) | 96.5% (inactive) | 92.2% (inactive) | 106% (inactive) | 7.13% (inactive) | 99.3% | 106% | -4.19% (inactive) | -7.62% (inactive)
2 | Cc1cc2c(cc(C(=O)OCC(=O)NCc3cccs3)n2C(C)C)o1 | 83% | 63.5% (inactive) | 83% (inactive) | 37.3% (inactive) | 21.7% (active) | -30.4% (inactive) | 52.1% | 21.7% | -6% (inactive) | 5.9% (inactive)
3 | COc1ccccc1NC(=O)CC(NCc1ccccc1)C(=O)O (stereo not given) | 108% | 80% (inactive) | 108% (inactive) | 110% (inactive) | 89.1% (inactive) | -2.06% (inactive) | 91.2% | 89.1% | -7.43% (inactive) | -3% (inactive)
4 | COC(=O)[C@H](CCSC)NC(=O)Nc1cc(C)ccc1C | 124% | 89% (inactive) | 124% (inactive) | 84.1% (inactive) | 82.2% (inactive) | -7.82% (inactive) | 90% | 82.2% | -6.22% (inactive) | 5.71% (inactive)
5 | COc1ccccc1C1C(C#N)=C(N)Oc2cc(C)n(Cc3ccccn3)c(=O)c21 (stereo not given) | 108% | 133% (inactive) | 108% (inactive) | 93.9% (inactive) | 90.2% (inactive) | -2.41% (inactive) | 92.6% | 90.2% | -0.66% (inactive) | -6.94% (inactive)
6 | CC(=O)n1nc(-c2ccco2)nc1SCc1ccccc1 | 77% | 103% (inactive) | 77% (inactive) | 97.2% (inactive) | 98.7% (inactive) | 14.9% (inactive) | 83.8% | 98.7% | 1.54% (inactive) | 0% (inactive)
7 | CCCCCC(=O)N1CC2(C)CN(C(=O)CCCCC)CC(C)(C1)C2=O | 87% | 93% (inactive) | 87% (inactive) | 96.9% (inactive) | 87.5% (inactive) | 4.14% (inactive) | 83.4% | 87.5% | 0.9% (inactive) | 6.67% (inactive)
8 | c1cncc(-c2nc3c4ccccc4nc(N4CCC(N5CCCCC5)CC4)n3n2)c1 | 93.5% | 79.5% (inactive) | 93.5% (inactive) | 80.1% (inactive) | 84.1% (inactive) | 2.83% (inactive) | 81.2% | 84.1% | -9.73% (inactive) | -0.48% (inactive)
9 | COC(=O)c1[nH]c(C)c(/C(O)=C2\C(=O)C(=O)N(CCN(C)C)C2c2ccccc2OC)c1C (stereo not given) | 88% | 114% (inactive) | 88% (inactive) | 79% (inactive) | 84.3% (inactive) | 1.34% (inactive) | 82.9% | 84.3% | -6.89% (inactive) | -1.5% (inactive)
10 | O=C(c1ccccc1)N1CCN(CC2CC=CCC2)CC1 (stereo not given) | 82.5% | 79% (inactive) | 82.5% (inactive) | 102% (inactive) | 96.1% (inactive) | 2.54% (inactive) | 93.5% | 96.1% | -6.05% (inactive) | 2.5% (inactive)
11 | CCOC(=O)CCNC(=O)Nc1ccc2nc(C)n(Cc3ccccc3Cl)c(=O)c2c1 | 87% | 110% (inactive) | 87% (inactive) | 92.9% (inactive) | 94.9% (inactive) | 7.92% (inactive) | 87% | 94.9% | -0.92% (inactive) | 1.67% (inactive)
12 | CCOC(=O)N1CCN(c2cc3[nH]c(=S)[nH]c3cc2F)CC1 | 112% | 83% (inactive) | 112% (inactive) | 100% (inactive) | 89.7% (inactive) | -6.7% (inactive) | 96.4% | 89.7% | -7.2% (inactive) | -2.58% (inactive)
13 | C/C(CC(O)(/C=N/O)c1ccccc1)=N\O (stereo not given) | 86% | 91.5% (inactive) | 86% (inactive) | 107% (inactive) | 94% (inactive) | 2.94% (inactive) | 91.1% | 94% | -0.26% (inactive) | 3.77% (inactive)
14 | Cc1ccc(S(=O)(=O)N(C)c2ccc(OCC(=O)OCc3c(C)noc3C)cc2)cc1 | 92.5% | 97% (inactive) | 92.5% (inactive) | 95.4% (inactive) | 105% (inactive) | 6.56% (inactive) | 98.6% | 105% | -1.71% (inactive) | -10.3% (inactive)
15 | O=C(CSc1nnnn1C1CCCC1)NCc1ccc2c(c1)OCO2 | 86% | 89% (inactive) | 86% (inactive) | 93.7% (inactive) | 102% (inactive) | 3.33% (inactive) | 98.6% | 102% | -6.22% (inactive) | 2.46% (inactive)
